The values that follow come from ChEMBL document CHEMBL5252513, “Identification of a Benzoisoxazoloazepine Inhibitor (CPI-0610) of the Bromodomain and Extra-Terminal (BET) Family as a Candidate for Human Clinical Trials” (J Med Chem, 2016).

A short description of series [1]: Tmax in human patient with progression lymphoma at 300 mg,po QD consecutively for 14 days. The class given is ADME. Particulars: in vivo, time 14 day.
Series [2] can be described thus: AUC (0 to 24 hrs) in human patient with progression lymphoma at 300 mg,po QD and measured after 24 hrs. In kind it is ADME. Set-up: time 24 hrs, dose 300 mg, route po. The conditions noted are these: in vivo. In a few lines:
(§1)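 Phase I trial in patients with hematologic malignancies, oral dosing once daily with escalating cohorts; values are from the 300 mg dose on day 14. AUC0-24 was taken as exposure over 24 h. Apparent clearance was calculated as Dose/AUC0-24.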

The nature of series [3]: Intrinsic clearance in mouse liver microsomes. In kind it is ADME, Microsome. Particulars: read-out: CLH.
The subject of another series is MV4-11. The series can be described thus: In vivo inhibition of BRD4 in human MV4-11 cells xenografted in BALB/c mouse assessed as reduction in cellular MYC mRNA expression level in tumor at 15 mg/kg,sc BID and measured at 4 hrs by PCR anlaysis. The class given is functional, organism-based. In a few lines: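 Pharmacodynamic study in MV-4-11 AML mouse xenograft. Dosing was 15 mg/kg subcutaneous twice daily. At 4, 8 and 12 h after the second dose, MYC mRNA was measured against vehicle, and compound levels were measured in plasma and tumor. Free plasma concentration was estimated alongside total levels.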
(In general: A xenograft is tissue or cells of one species grown in another, often human tumour cells in immunodeficient mice.)

Series [4] concerns the target T1, Bromodomain-containing protein 9 (Homo sapiens, UniProt Q9H8M2).
T1 sequence (Q9H8M2 whole entry): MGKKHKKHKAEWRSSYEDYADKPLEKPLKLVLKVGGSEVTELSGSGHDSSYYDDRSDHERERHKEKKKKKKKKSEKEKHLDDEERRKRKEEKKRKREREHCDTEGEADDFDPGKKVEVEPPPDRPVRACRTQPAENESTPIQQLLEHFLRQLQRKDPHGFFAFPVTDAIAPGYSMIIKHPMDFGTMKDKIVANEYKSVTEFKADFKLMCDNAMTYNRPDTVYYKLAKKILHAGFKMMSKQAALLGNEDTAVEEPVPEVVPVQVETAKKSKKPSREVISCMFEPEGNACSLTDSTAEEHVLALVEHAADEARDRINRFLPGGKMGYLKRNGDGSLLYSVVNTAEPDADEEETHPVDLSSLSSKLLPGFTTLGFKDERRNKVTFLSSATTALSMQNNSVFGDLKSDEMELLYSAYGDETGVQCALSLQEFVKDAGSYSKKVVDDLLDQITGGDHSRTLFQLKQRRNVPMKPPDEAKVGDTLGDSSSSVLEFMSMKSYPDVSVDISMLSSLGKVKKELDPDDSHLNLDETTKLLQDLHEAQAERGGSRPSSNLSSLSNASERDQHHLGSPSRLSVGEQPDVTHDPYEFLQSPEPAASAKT
As to the kind of experiment: Displacement of biotinylated JQ1 from BRD9 bromodomain (unknown origin) incubated for 20 mins by AlphaLISA assay. (In general: In Alpha technology, singlet oxygen from a donor bead excites a nearby acceptor bead.)

Series [5] in a line: Protein binding in mouse plasma. The class given is ADME, cell-free. Particulars: read-out: PPB (converted).
The nature of series [6]: Total clearance in rat at 1 mg/kg,iv. The conditions noted are these: in vivo. In kind it is ADME, organism-based.
Series [7] is described as follows: Toxicity in rat assessed as GI mucosal atrophy at 2 to 20 mg/kg,po QD consecutive for 14 days followed by 2 weeks recovery period. The class given is organism-based. Particulars: in vivo, 336 h, dose 2-20 mg/kg, time 14 day. The gist of the method: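 Oral suspension given once daily for 14 consecutive days (rat 2, 6, 20 mg/kg; dog 2, 4, 6 mg/kg) in dose range-finding and GLP repeat-dose studies, GLP arms with an added 2-week recovery period; histopathology and clinical pathology findings recorded.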

Series [8] in a line: AUC (0 to infinity) in mouse at 30 mg/kg,po. In kind it is ADME, organism-based. Set-up: dose 30 mg/kg, route po. Particulars: in vivo.
The nature of series [9]: Cmax in mouse at 10 mg/kg,sc. On the set-up: dose 10 mg/kg, route sc. Particulars: in vivo. The class given is ADME, organism-based.
Series [10] can be described thus: Intrinsic clearance in rat liver microsomes. The class given is ADME, Microsome.
The target in series [11] is T2, Transcription intermediary factor 1-alpha (Homo sapiens, UniProt O15164).
T2 sequence (O15164 whole entry): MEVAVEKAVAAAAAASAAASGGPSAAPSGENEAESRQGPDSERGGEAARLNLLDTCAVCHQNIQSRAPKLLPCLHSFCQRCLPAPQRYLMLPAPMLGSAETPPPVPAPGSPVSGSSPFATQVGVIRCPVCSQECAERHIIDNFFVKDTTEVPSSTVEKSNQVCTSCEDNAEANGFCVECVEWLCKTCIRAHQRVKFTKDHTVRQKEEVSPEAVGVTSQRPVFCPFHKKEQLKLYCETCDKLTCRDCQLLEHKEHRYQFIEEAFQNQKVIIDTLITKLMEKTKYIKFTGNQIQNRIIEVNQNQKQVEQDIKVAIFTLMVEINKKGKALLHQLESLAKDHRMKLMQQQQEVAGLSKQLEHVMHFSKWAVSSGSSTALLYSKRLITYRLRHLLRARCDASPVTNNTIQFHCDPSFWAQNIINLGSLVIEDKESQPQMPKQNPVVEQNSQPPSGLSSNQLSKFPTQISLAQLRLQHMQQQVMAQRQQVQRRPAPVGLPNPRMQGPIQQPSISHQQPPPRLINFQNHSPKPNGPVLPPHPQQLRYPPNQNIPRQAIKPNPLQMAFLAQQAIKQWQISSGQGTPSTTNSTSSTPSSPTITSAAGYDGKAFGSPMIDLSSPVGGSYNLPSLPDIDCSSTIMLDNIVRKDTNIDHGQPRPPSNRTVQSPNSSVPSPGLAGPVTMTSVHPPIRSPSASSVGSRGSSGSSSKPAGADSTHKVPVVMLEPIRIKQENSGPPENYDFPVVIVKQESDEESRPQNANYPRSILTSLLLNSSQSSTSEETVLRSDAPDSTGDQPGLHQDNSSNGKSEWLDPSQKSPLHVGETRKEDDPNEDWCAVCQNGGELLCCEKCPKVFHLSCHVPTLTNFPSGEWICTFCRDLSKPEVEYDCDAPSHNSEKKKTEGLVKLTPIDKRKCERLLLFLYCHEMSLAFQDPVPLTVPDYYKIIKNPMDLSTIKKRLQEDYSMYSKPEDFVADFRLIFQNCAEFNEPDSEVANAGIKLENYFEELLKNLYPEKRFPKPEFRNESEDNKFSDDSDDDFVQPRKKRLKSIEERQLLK
As to the kind of experiment: Binding affinity to TRIM24 bromodomain (unknown origin) incubated for 60 mins by TR-FRET assay.

Series [12] can be described thus: Unbound Cmax in human patient with progression lymphoma at 300 mg,po QD consecutively for 14 days. In kind it is ADME. The conditions noted are these: in vivo, 336 h, time 14 day. In a few lines: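 Oral dosing in patients with hematologic malignancies, cycles at escalating doses; 300 mg cohort sampled at day 14. Unbound Cmax = free fraction × Cmax.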
Series [13] is described as follows: Apparent oral clearance in human patient with progression lymphoma at 300 mg,po QD consecutively for 14 days. The class given is ADME. Particulars: in vivo, 336 h, time 14 day. In a few lines:
as §1

For series [14], the target named is Bromodomain-containing protein 8 (Homo sapiens, UniProt Q9H0E9). As to the kind of experiment: Displacement of biotinylated JQ1 from BRD8 bromodomain (unknown origin) incubated for 20 mins by AlphaLISA assay.

In general, Tmax refers to the time from dosing to the highest level. A word on the AUC: it is concentration integrated over time. A low value points to less exposure. Usually IC50 stands for the concentration needed to halve the response being measured. A higher IC50 goes with a need for much substance. The clearance is the volume of plasma or blood freed of the substance per unit of time. High values mean a high capacity for elimination, low ones a low capacity for elimination. One may read the AUC(0-inf) as the area under the concentration-time curve extrapolated to infinity. As a reminder, the Cmax is the peak of the concentration-time curve. By CL/F is commonly meant the apparent clearance, not corrected for the fraction that reaches the circulation.

Activity calls are given as the source filed them. No cut-off for these calls is given here.

Sequence of Bromodomain-containing protein 8 (Q9H0E9 whole entry): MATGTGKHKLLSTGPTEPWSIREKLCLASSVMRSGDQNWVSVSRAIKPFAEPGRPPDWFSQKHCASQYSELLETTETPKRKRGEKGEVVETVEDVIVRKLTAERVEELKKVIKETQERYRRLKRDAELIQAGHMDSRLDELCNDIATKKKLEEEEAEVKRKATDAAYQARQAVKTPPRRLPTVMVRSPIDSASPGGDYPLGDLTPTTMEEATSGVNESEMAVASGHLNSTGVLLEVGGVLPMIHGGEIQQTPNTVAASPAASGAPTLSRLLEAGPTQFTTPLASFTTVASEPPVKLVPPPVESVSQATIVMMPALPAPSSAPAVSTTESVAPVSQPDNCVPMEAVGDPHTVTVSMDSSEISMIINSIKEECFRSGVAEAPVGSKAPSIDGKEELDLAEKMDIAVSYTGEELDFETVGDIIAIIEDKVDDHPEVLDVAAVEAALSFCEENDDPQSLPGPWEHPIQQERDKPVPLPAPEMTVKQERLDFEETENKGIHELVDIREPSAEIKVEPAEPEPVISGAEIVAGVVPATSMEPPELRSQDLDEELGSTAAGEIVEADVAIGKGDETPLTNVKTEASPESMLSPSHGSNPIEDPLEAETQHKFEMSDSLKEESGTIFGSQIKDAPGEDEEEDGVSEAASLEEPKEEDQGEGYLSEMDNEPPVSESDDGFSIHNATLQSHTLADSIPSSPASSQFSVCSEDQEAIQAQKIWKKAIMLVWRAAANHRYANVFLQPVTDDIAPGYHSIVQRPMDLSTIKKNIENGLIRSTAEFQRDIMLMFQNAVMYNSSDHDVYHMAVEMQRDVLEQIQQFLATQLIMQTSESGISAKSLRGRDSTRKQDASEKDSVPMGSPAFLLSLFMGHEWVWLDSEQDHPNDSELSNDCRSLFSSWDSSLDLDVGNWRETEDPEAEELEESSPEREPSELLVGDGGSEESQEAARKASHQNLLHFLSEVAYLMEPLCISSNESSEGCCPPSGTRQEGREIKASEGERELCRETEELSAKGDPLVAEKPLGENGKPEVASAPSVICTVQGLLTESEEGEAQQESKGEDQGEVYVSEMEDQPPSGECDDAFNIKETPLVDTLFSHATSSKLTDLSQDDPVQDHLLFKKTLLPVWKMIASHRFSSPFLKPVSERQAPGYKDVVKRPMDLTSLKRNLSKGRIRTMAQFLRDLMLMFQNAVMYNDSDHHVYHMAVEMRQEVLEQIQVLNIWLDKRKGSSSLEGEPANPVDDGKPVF

Turning to `Cc1noc2c1-c1ccccc1C(c1ccc(Cl)cc1)=N[C@H]2CC(N)=O` [PELABRESIB], in series [1], the time to peak (Tmax) came out at 1.8 h. The same compound came in with an AUC at 24 h in [2] of 49 µM·h. The predicted hepatic clearance in series [3] is 30 mL/min/kg. In addition, the inhibition entry with MV4-11 was “Active”. Also, the IC50 in [4] was over 80 µM; in [11], over 20 µM; in [14], over 15 µM. The fraction unbound in series [5] is 0.03. Further, in series [6], the clearance was 20 mL/min/kg. In addition, the Activity result in series [7] is “Toxic”. This compound also gave an area under the curve AUC(0-inf) in [8] of 101 µM·h. The peak concentration (Cmax) in [9] came to 8.4 µM. In addition, the predicted hepatic clearance (CLH) in series [10] was 21 mL/min/kg. Besides, in series [12], the fCmax was found to be 0.3 µM. The apparent clearance CL/F in series [13] is 21 L/h.
